From ChEMBL document CHEMBL1781935, “Amberlite-IRA-402 (OH) ion exchange resin mediated synthesis of indolizines, pyrrolo [1,2-a] quinolines and isoquinolines: antibacterial and antifungal evaluation of the products” (2011)
In brackets after ≈: the same amount, converted by molar mass. Activity calls are given as the source filed them. The rule behind the calls is not given here.

What was measured:
Shigella dysenteriae [1] = experiment: Antibacterial activity against Shigella dysenteriae isolate 3; format: functional
Micrococcus luteus [2] = experiment: Antibacterial activity against Micrococcus luteus AGD1; format: functional
Outline: (§1)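 MIC by broth and agar dilution. Broth: 0.1 ml suspension (2 × 10^6 cfu/ml) in Mueller-Hinton broth with test drug at 1–1000 µg/ml, 37 °C overnight. Agar: serial drug dilutions in Mueller-Hinton agar, spot-inoculated with 2 × 10^6 cfu/spot, 37 °C for 24 h. MIC was the lowest concentration with no visible growth. Antibiotic controls were included.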

Shigella flexneri [3] = experiment: Antibacterial activity against Shigella flexneri DN13; format: functional; outline: as §1
Vibrio parahaemolyticus [4] = experiment: Antibacterial activity against Vibrio parahaemolyticus isolate 72016; format: functional; outline: as §1
Salmonella typhimurium [5] = experiment: Antibacterial activity against Salmonella Typhimurium isolate 11; format: functional, Salmonella enterica subsp. enterica serovar Typhimurium; outline: as §1
Bacillus subtilis [6] = experiment: Antibacterial activity against Bacillus subtilis UC564; format: functional; outline: as §1
Staphylococcus aureus [7] = experiment: Antibacterial activity against Staphylococcus aureus ATCC 25923; format: functional; outline: as §1
Klebsiella pneumoniae [8] = experiment: Antibacterial activity against Klebsiella pneumoniae isolate J/1/4; format: functional; outline: as §1
Enterococcus faecalis [9] = experiment: Antibacterial activity against Streptococcus faecalis isolate 29212; format: functional; outline: as §1
Vibrio cholerae [10] = experiment: Antibacterial activity against Vibrio cholerae isolate 7201; format: functional
Pseudomonas aeruginosa [11] = experiment: Antibacterial activity against Pseudomonas aeruginosa ATCC 27853; format: functional; outline: as §1
Escherichia coli [12] = experiment: Antibacterial activity against Escherichia coli ATCC 25938; format: functional; outline: as §1
Salmonella typhi [13] = experiment: Antibacterial activity against Salmonella typhi DIRW; format: functional, Salmonella enterica subsp. enterica serovar Typhi
Escherichia coli [14] = experiment: Antibacterial activity against Escherichia coli ATCC 25938 at 1 to 1000 ug/ml after overnight incubation by disc diffusion method; format: functional
Outline: (§2)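 Disc diffusion on Mueller-Hinton agar. Plates seeded with 0.1 ml bacterial suspension (2 × 10^6 cfu/ml). Sterile 6 mm paper discs were impregnated with compound solutions at 1–1000 µg/ml and incubated at 37 °C overnight. Read-out was the diameter of the clear inhibition zone. Stocks were 1 mg/ml in 4% Tween 80 or 4% propylene glycol.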

Klebsiella pneumoniae [15] = experiment: Antibacterial activity against Klebsiella pneumoniae isolate J/1/4 at 1 to 1000 ug/ml after overnight incubation by disc diffusion method; format: functional; outline: as §2
Salmonella typhimurium [16] = experiment: Antibacterial activity against Salmonella Typhimurium isolate 11 at 1 to 1000 ug/ml after overnight incubation by disc diffusion method; format: functional, organism-based; details: Salmonella enterica subsp. enterica serovar Typhimurium; outline: as §2
Vibrio cholerae [17] = experiment: Antibacterial activity against Vibrio cholerae isolate 720 at 1 to 1000 ug/ml after overnight incubation by disc diffusion method; format: functional
Vibrio cholerae [18] = experiment: Antibacterial activity against Vibrio cholerae isolate 7201 at 1 to 1000 ug/ml after overnight incubation by disc diffusion method; format: functional
Enterococcus faecalis [19] = experiment: Antibacterial activity against Enterococcus faecalis isolate 29212 at 1 to 1000 ug/ml after overnight incubation by disc diffusion method; format: functional; outline: as §2
Staphylococcus aureus [20] = experiment: Antibacterial activity against Staphylococcus aureus ATCC 25923 at 1 to 1000 ug/ml after overnight incubation by disc diffusion method; format: functional; outline: as §2
Vibrio parahaemolyticus [21] = experiment: Antibacterial activity against Vibrio parahaemolyticus isolate 72016 at 1 to 1000 ug/ml after overnight incubation by disc diffusion method; format: functional; outline: as §2
Bacillus subtilis [22] = experiment: Antibacterial activity against Bacillus subtilis UC564 at 1 to 1000 ug/ml after overnight incubation by disc diffusion method; format: functional; outline: as §2
Shigella flexneri [23] = experiment: Antibacterial activity against Shigella flexneri DN13 at 1 to 1000 ug/ml after overnight incubation by disc diffusion method; format: functional; outline: as §2
Salmonella typhi [24] = experiment: Antibacterial activity against Salmonella typhi DIRW at 1 to 1000 ug/ml after overnight incubation by disc diffusion method; format: functional; details: Salmonella enterica subsp. enterica serovar Typhi
Micrococcus luteus [25] = experiment: Antibacterial activity against Micrococcus luteus AGD1 at 1 to 1000 ug/ml after overnight incubation by disc diffusion method; format: functional; outline: as §2
Pseudomonas aeruginosa [26] = experiment: Antibacterial activity against Pseudomonas aeruginosa ATCC 27853 at 1 to 1000 ug/ml after overnight incubation by disc diffusion method; format: functional; outline: as §2
Shigella dysenteriae [27] = experiment: Antibacterial activity against Shigella dysenteriae isolate 3 at 1 to 1000 ug/ml after overnight incubation by disc diffusion method; format: functional

Compound	MIC (Shigella dysenteriae [1]) [µg/mL]	MIC (Micrococcus luteus [2]) [µg/mL]	MIC (Shigella flexneri [3]) [µg/mL]	MIC (Vibrio parahaemolyticus [4]) [µg/mL]	MIC (Salmonella typhimurium [5]; Salmonella enterica) [µg/mL]	MIC (Bacillus subtilis [6]) [µg/mL]	MIC (Staphylococcus aureus [7]) [µg/mL]	MIC (Klebsiella pneumoniae [8]) [µg/mL]	MIC (Enterococcus faecalis [9]) [µg/mL]	MIC (Vibrio cholerae [10]) [µg/mL]	MIC (Pseudomonas aeruginosa [11]) [µg/mL]	MIC (Escherichia coli [12]) [µg/mL]	MIC (Salmonella typhi [13]; Salmonella enterica) [µg/mL]	further results
COC(=O)c1cc2ccccn2c1C(=O)c1ccccc1	> 500	> 500	> 500	> 500	> 500	> 500	> 500	> 500	> 500	> 500	> 500	> 500	> 500	
COC(=O)c1c(C(=O)OC)c2ccccn2c1C(=O)c1ccccc1	> 500	> 500	> 500	> 500	> 500	> 500	> 500	> 500	> 500	> 500	500 (≈ 1480 µM)	> 500	> 500	
GENTAMICIN	1	8	1	1		4	1	2	0.5	0.5	2	0.25		MIC (Salmonella typhimurium [5]; Salmonella enterica subsp. enterica serovar Typhimurium): 1 µg/mL; MIC (Salmonella typhi [13]; Salmonella enterica subsp. enterica serovar Typhi): 1 µg/mL
CCOC(=O)c1c(C(=O)OCC)c2c3ccccc3ccn2c1C(=O)c1ccccc1	> 500	> 500	256 (≈ 616 µM)	128 (≈ 308 µM)	> 500	256 (≈ 616 µM)	500 (≈ 1200 µM)	128 (≈ 308 µM)	> 500	500 (≈ 1200 µM)	500 (≈ 1200 µM)	128 (≈ 308 µM)	128 (≈ 308 µM)	
CCOC(=O)c1c(C(=O)OCC)c2ccccn2c1C(=O)c1ccccc1	> 500	> 500	> 500	> 500	> 500	> 500	> 500	> 500	> 500	> 500	> 500	> 500	> 500	
COC(=O)c1c(C(=O)OC)c2c3ccccc3ccn2c1C(=O)c1ccccc1	> 500	> 500	> 500	256 (≈ 661 µM)	256 (≈ 661 µM)	> 500	256 (≈ 661 µM)	500 (≈ 1290 µM)	> 500	500 (≈ 1290 µM)	500 (≈ 1290 µM)	256 (≈ 661 µM)	> 500	
CCOC(=O)c1cc(C(=O)c2ccccc2)n2ccc3ccccc3c12	128 (≈ 373 µM)	500 (≈ 1460 µM)	256 (≈ 746 µM)	256 (≈ 746 µM)	256 (≈ 746 µM)	64 (≈ 186 µM)	256 (≈ 746 µM)	256 (≈ 746 µM)	256 (≈ 746 µM)	32 (≈ 93.2 µM)	64 (≈ 186 µM)	64 (≈ 186 µM)	> 500	diameter of the inhibition zone (DIZ) (Escherichia coli [14]): 11.2 mm; diameter of the inhibition zone (DIZ) (Klebsiella pneumoniae [15]): 8.5 mm; diameter of the inhibition zone (DIZ) (Salmonella typhimurium [16]): inactive; diameter of the inhibition zone (DIZ) (Vibrio cholerae [17]): 10.2 mm; diameter of the inhibition zone (DIZ) (Vibrio cholerae [18]): 10.2 mm; diameter of the inhibition zone (DIZ) (Enterococcus faecalis [19]): 7 mm; diameter of the inhibition zone (DIZ) (Staphylococcus aureus [20]): 8.3 mm; diameter of the inhibition zone (DIZ) (Vibrio parahaemolyticus [21]): 8 mm; diameter of the inhibition zone (DIZ) (Bacillus subtilis [22]): 11.4 mm; diameter of the inhibition zone (DIZ) (Shigella flexneri [23]): 7.1 mm; diameter of the inhibition zone (DIZ) (Salmonella typhi [24]): inactive; diameter of the inhibition zone (DIZ) (Micrococcus luteus [25]): 8.1 mm; diameter of the inhibition zone (DIZ) (Pseudomonas aeruginosa [26]): 11 mm; diameter of the inhibition zone (DIZ) (Shigella dysenteriae [27]): 9.7 mm
